Laboratory results from ChEMBL document CHEMBL4765413, “Discovery of novel anti-angiogenesis agents. Part 11: Development of PROTACs based on active molecules with potency of promoting vascular normalization” (Eur J Med Chem, 2020).

Columns and labels:
[1] = test system: EA.hy 926; experiment: Antiangiogenic activity in human EA.hy 926 cells measured after 24 hrs by MTT assay; conditions: EA.hy 926, 24 h
[2] = target: Vascular endothelial growth factor receptor 2 (Homo sapiens, UniProt P35968); experiment: Inhibition of recombinant human N-terminal GST-tagged VEGFR2 (789 to end residues) expressed in baculovirus infected Sf9 insect cells using Poly (4:1 Glu, Tyr) as substrate incubated for 1 hr by ADP-Glo luminescent assay
[3] = test system: HEK293; experiment: Cytotoxicity against HEK293 cells measured after 24 hrs by MTT assay; format: cell-based; conditions: human, hek293, 24 h
[4] = target: T1, von Hippel-Lindau disease tumor suppressor/Vascular endothelial growth factor receptor 2 (Homo sapiens) (UniProt P35968+P40337); experiment: Protac activity at VHL/VEGFR2 in human EA.hy 926 cells assessed as induction of VEGFR2 degradation at 40 uM measured after 24 to 48 hrs by Western blot analysis relative to control; format: cell-based; conditions: time 24-48 hrs
Procedure, shortened: (§1)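 EA.hy926 cells were exposed to DMSO vehicle or test compound, then lysed in SDS sample buffer and normalized by BCA protein assay. Equal protein amounts were run on SDS-PAGE and transferred to PVDF. Membranes were blocked in 5% milk/TBS-Tween and probed with anti-VEGFR-2 (1:500), with GAPDH (1:10000) as loading control. Detection used HRP secondary and ECL, with densitometric quantification.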

[5] = target: T1, von Hippel-Lindau disease tumor suppressor/Vascular endothelial growth factor receptor 2 (Homo sapiens); experiment: Protac activity at VHL/VEGFR2 in human EA.hy 926 cells assessed as induction of VEGFR2 degradation measured after 24 to 72 hrs by Western blot analysis; format: cell-based; conditions: time 24-72 hrs; procedure, shortened: as §1
[6] = test system: EA.hy 926; experiment: Cell cycle arrest in human EA.hy 926 cells assessed as accumulation at G1 phase at 0.1 uM measured after 72 hrs by propidium iodide staining based flow cytometry (reference value: 59.78%); format: functional
[7] = test system: EA.hy 926; experiment: Cell cycle arrest in human EA.hy 926 cells assessed as accumulation at G2 phase at 0.1 uM measured after 72 hrs by propidium iodide staining based flow cytometry (reference value: 25.83%); format: functional
[8] = test system: EA.hy 926; experiment: Cell cycle arrest in human EA.hy 926 cells assessed as accumulation at S phase at 0.1 uM measured after 72 hrs by propidium iodide staining based flow cytometry (reference value: 14.39%); format: functional
[9] = test system: EA.hy 926; experiment: Cell cycle arrest in human EA.hy 926 cells assessed as accumulation at G1 phase at 1 uM measured after 72 hrs by propidium iodide staining based flow cytometry (reference value: 59.78%); format: functional
[10] = test system: EA.hy 926; experiment: Cell cycle arrest in human EA.hy 926 cells assessed as accumulation at G2 phase at 1 uM measured after 72 hrs by propidium iodide staining based flow cytometry (reference value: 25.83%); format: functional
[11] = test system: EA.hy 926; experiment: Cell cycle arrest in human EA.hy 926 cells assessed as accumulation at S phase at 1 uM measured after 72 hrs by propidium iodide staining based flow cytometry (reference value: 14.39%); format: functional
[12] = test system: EA.hy 926; experiment: Cell cycle arrest in human EA.hy 926 cells assessed as accumulation at G1 phase at 10 uM measured after 72 hrs by propidium iodide staining based flow cytometry (reference value: 59.78%); format: functional
[13] = test system: EA.hy 926; experiment: Cell cycle arrest in human EA.hy 926 cells assessed as accumulation at G2 phase at 10 uM measured after 72 hrs by propidium iodide staining based flow cytometry (reference value: 25.83%); format: functional
[14] = test system: EA.hy 926; experiment: Cell cycle arrest in human EA.hy 926 cells assessed as accumulation at S phase at 10 uM measured after 72 hrs by propidium iodide staining based flow cytometry (reference value: 14.39%); format: functional
[15] = test system: EA.hy 926; experiment: Cell cycle arrest in human EA.hy 926 cells assessed as accumulation at G1 phase at 20 uM measured after 72 hrs by propidium iodide staining based flow cytometry (reference value: 59.78%); format: functional
[16] = test system: EA.hy 926; experiment: Cell cycle arrest in human EA.hy 926 cells assessed as accumulation at G2 phase at 20 uM measured after 72 hrs by propidium iodide staining based flow cytometry (reference value: 25.83%); format: functional
[17] = test system: EA.hy 926; experiment: Cell cycle arrest in human EA.hy 926 cells assessed as accumulation at S phase at 20 uM measured after 72 hrs by propidium iodide staining based flow cytometry (reference value: 14.39%); format: functional
[18] = test system: EA.hy 926; experiment: Cell cycle arrest in human EA.hy 926 cells assessed as accumulation at G1 phase at 40 uM measured after 72 hrs by propidium iodide staining based flow cytometry (reference value: 59.78%); format: functional
[19] = test system: EA.hy 926; experiment: Cell cycle arrest in human EA.hy 926 cells assessed as accumulation at G2 phase at 40 uM measured after 72 hrs by propidium iodide staining based flow cytometry (reference value: 25.83%); format: functional
[20] = test system: EA.hy 926; experiment: Cell cycle arrest in human EA.hy 926 cells assessed as accumulation at S phase at 40 uM measured after 72 hrs by propidium iodide staining based flow cytometry (reference value: 14.39%); format: functional
[21] = test system: EA.hy 926; experiment: Induction of apoptosis in human EA.hy 926 cells measured after 72 hrs by Annexin V-FITC/propidium iodide staining based flow cytometry; format: functional, cell-based
[22] = test system: EA.hy 926; experiment: Induction of apoptosis in human EA.hy 926 cells assessed as viable cells at 0.1 uM measured after 72 hrs by Annexin V-FITC/propidium iodide staining based flow cytometry (reference value: 88.6%); format: functional; conditions: read-out: Activity
[23] = test system: EA.hy 926; experiment: Induction of apoptosis in human EA.hy 926 cells assessed as early apoptotic cells at 0.1 uM measured after 72 hrs by Annexin V-FITC/propidium iodide staining based flow cytometry (reference value: 3.4%); format: functional
[24] = test system: EA.hy 926; experiment: Induction of apoptosis in human EA.hy 926 cells assessed as necrotic cells at 0.1 uM measured after 72 hrs by Annexin V-FITC/propidium iodide staining based flow cytometry (reference value: 2.65%); format: functional
[25] = test system: EA.hy 926; experiment: Induction of apoptosis in human EA.hy 926 cells assessed as viable cells at 1 uM measured after 72 hrs by Annexin V-FITC/propidium iodide staining based flow cytometry (reference value: 88.6%); format: functional; conditions: read-out: Activity
[26] = test system: EA.hy 926; experiment: Induction of apoptosis in human EA.hy 926 cells assessed as early apoptotic cells at 1 uM measured after 72 hrs by Annexin V-FITC/propidium iodide staining based flow cytometry (reference value: 3.4%); format: functional
[27] = test system: EA.hy 926; experiment: Induction of apoptosis in human EA.hy 926 cells assessed as necrotic cells at 1 uM measured after 72 hrs by Annexin V-FITC/propidium iodide staining based flow cytometry (reference value: 2.65%); format: functional
[28] = test system: EA.hy 926; experiment: Induction of apoptosis in human EA.hy 926 cells assessed as viable cells at 10 uM measured after 72 hrs by Annexin V-FITC/propidium iodide staining based flow cytometry (reference value: 88.6%); format: functional; conditions: read-out: Activity
[29] = test system: EA.hy 926; experiment: Induction of apoptosis in human EA.hy 926 cells assessed as early apoptotic cells at 10 uM measured after 72 hrs by Annexin V-FITC/propidium iodide staining based flow cytometry (reference value: 3.4%); format: functional
[30] = test system: EA.hy 926; experiment: Induction of apoptosis in human EA.hy 926 cells assessed as necrotic cells at 10 uM measured after 72 hrs by Annexin V-FITC/propidium iodide staining based flow cytometry (reference value: 2.65%); format: functional
[31] = test system: EA.hy 926; experiment: Induction of apoptosis in human EA.hy 926 cells assessed as viable cells at 20 uM measured after 72 hrs by Annexin V-FITC/propidium iodide staining based flow cytometry (reference value: 88.6%); format: functional; conditions: read-out: Activity
[32] = test system: EA.hy 926; experiment: Induction of apoptosis in human EA.hy 926 cells assessed as early apoptotic cells at 20 uM measured after 72 hrs by Annexin V-FITC/propidium iodide staining based flow cytometry (reference value: 3.4%); format: functional
[33] = test system: EA.hy 926; experiment: Induction of apoptosis in human EA.hy 926 cells assessed as necrotic cells at 20 uM measured after 72 hrs by Annexin V-FITC/propidium iodide staining based flow cytometry (reference value: 2.65%); format: functional
[34] = test system: EA.hy 926; experiment: Induction of apoptosis in human EA.hy 926 cells assessed as viable cells at 40 uM measured after 72 hrs by Annexin V-FITC/propidium iodide staining based flow cytometry (reference value: 88.6%); format: functional; conditions: read-out: Activity
[35] = test system: EA.hy 926; experiment: Induction of apoptosis in human EA.hy 926 cells assessed as early apoptotic cells at 40 uM measured after 72 hrs by Annexin V-FITC/propidium iodide staining based flow cytometry (reference value: 3.4%); format: functional
[36] = test system: EA.hy 926; experiment: Induction of apoptosis in human EA.hy 926 cells assessed as necrotic cells at 40 uM measured after 72 hrs by Annexin V-FITC/propidium iodide staining based flow cytometry (reference value: 2.65%); format: functional
[37] = test system: EA.hy 926; experiment: Induction of apoptosis in human EA.hy 926 cells assessed as late apoptotic cells at 1 uM measured after 72 hrs by Annexin V-FITC/propidium iodide staining based flow cytometry (reference value: 5.34%)
[38] = test system: EA.hy 926; experiment: Induction of apoptosis in human EA.hy 926 cells assessed as late apoptotic cells at 10 uM measured after 72 hrs by Annexin V-FITC/propidium iodide staining based flow cytometry (reference value: 5.34%)
[39] = test system: EA.hy 926; experiment: Induction of apoptosis in human EA.hy 926 cells assessed as late apoptotic cells at 20 uM measured after 72 hrs by Annexin V-FITC/propidium iodide staining based flow cytometry (reference value: 5.34%)
[40] = test system: EA.hy 926; experiment: Induction of apoptosis in human EA.hy 926 cells assessed as late apoptotic cells at 40 uM measured after 72 hrs by Annexin V-FITC/propidium iodide staining based flow cytometry (reference value: 5.34%)
[41] = test system: EA.hy 926; experiment: Induction of apoptosis in human EA.hy 926 cells assessed as late apoptotic cells at 0.1 uM measured after 72 hrs by Annexin V-FITC/propidium iodide staining based flow cytometry (reference value: 5.34%)

Chain of Vascular endothelial growth factor receptor 2 (P35968 whole entry): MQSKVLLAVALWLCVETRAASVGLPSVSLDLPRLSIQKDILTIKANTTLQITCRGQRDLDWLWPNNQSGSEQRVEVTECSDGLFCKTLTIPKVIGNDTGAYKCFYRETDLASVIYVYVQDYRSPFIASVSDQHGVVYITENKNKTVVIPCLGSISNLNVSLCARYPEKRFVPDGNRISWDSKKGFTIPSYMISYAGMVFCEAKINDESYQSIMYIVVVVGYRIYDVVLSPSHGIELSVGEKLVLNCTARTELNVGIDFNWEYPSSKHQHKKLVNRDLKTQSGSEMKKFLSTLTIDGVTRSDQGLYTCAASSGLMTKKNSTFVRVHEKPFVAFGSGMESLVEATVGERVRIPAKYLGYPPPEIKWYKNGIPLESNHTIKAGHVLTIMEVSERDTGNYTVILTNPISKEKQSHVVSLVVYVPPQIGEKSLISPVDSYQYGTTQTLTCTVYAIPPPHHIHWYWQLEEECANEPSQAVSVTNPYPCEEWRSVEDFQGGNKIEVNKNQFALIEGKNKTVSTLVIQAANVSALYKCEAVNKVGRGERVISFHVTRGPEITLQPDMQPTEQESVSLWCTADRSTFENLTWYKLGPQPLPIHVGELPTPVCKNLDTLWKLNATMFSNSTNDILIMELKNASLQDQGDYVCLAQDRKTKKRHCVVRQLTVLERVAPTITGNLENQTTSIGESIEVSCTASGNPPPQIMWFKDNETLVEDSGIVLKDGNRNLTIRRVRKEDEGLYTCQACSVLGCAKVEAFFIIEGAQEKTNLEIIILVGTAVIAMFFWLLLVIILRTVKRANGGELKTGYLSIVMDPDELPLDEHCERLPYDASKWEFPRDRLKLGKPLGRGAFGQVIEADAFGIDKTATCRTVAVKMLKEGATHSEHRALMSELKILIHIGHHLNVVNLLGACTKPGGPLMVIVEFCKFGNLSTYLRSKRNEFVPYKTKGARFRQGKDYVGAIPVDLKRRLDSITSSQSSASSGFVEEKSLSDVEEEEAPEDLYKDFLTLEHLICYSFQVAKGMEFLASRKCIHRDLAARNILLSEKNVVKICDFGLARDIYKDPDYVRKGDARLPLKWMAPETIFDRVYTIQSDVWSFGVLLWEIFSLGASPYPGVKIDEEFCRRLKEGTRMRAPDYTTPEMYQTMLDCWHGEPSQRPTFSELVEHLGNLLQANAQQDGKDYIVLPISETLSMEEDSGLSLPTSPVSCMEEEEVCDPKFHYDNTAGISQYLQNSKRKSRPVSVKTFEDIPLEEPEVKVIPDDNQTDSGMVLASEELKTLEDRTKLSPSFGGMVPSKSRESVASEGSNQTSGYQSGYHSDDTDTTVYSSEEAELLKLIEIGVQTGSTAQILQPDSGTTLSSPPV
T1 sequence (P35968 20-1356 limits assumed): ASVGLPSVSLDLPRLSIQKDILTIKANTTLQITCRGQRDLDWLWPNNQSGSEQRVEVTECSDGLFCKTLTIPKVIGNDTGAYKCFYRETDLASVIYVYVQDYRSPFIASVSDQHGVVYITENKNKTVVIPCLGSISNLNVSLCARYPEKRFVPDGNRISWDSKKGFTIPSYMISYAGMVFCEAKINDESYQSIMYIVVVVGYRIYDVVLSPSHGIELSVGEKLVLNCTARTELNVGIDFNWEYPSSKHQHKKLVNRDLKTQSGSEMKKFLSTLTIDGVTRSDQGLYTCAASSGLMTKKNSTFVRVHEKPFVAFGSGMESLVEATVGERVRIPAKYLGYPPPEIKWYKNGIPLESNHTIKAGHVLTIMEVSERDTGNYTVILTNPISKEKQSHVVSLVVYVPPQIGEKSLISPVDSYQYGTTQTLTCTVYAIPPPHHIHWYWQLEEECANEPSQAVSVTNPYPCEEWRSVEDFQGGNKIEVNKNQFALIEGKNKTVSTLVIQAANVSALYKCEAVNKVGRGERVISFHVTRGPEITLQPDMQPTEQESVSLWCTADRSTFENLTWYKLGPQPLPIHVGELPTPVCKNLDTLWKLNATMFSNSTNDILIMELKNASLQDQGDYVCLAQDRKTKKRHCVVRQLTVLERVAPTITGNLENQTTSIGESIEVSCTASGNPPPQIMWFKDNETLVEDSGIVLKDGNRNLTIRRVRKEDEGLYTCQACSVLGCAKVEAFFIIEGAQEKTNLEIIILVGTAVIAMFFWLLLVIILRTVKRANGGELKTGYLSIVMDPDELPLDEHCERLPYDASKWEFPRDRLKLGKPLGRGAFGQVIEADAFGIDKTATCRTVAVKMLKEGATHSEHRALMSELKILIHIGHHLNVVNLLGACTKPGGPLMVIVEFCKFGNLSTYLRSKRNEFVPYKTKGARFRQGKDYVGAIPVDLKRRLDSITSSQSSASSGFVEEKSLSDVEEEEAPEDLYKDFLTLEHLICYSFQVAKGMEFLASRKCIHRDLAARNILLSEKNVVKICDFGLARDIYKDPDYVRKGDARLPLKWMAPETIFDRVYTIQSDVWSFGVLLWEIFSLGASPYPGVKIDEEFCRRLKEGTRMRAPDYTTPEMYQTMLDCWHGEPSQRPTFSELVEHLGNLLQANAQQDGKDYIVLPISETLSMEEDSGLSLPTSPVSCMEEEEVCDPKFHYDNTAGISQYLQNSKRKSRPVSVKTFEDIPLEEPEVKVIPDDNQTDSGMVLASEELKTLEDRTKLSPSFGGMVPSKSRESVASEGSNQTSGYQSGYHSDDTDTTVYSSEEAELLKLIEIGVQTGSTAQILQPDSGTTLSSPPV
T1 sequence (P40337 whole entry partner): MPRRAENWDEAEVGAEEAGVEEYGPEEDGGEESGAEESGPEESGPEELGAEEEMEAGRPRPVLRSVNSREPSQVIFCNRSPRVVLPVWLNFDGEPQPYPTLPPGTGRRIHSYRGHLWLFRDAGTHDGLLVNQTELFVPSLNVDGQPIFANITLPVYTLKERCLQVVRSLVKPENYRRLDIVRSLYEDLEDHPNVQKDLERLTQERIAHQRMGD

CC(C)c1cccc(NC(=O)Nc2cccc(-c3cccc4[nH]nc(N)c34)c2)c1
IC50 [1]: 51600 nM

Cc1ccc(F)c(NC(=O)Nc2ccc(-c3cccc4[nH]nc(N)c34)cc2)c1 [LINIFANIB]
IC50 [1]: 2480 nM

Cc1ccc(F)c(NC(=O)Nc2ccc(-c3cccc4c3c(N)nn4C(=O)CCCCCCCCCCC(=O)N[C@H](C(=O)N3C[C@H](O)C[C@H]3C(=O)NCc3ccc(-c4scnc4C)cc3)C(C)(C)C)cc2)c1
IC50 [2]: 209 nM | IC50 [1]: 38600 nM | Activity [3]: Non-Toxic | Activity [4]: 60% | Activity [5]: Dose-dependent effect | Activity [6]: 58.89% | Activity [7]: 23.48% | Activity [8]: 17.63% | Activity [9]: 59.22% | Activity [10]: 25.79% | Activity [11]: 14.99% | Activity [12]: 60.14% | Activity [13]: 24.49% | Activity [14]: 15.36% | Activity [15]: 40.7% | Activity [16]: 24.92% | Activity [17]: 34.38% | Activity [18]: 25.98% | Activity [19]: 30.4% | Activity [20]: 43.62% | Activity [21]: Dose-dependent effect | viability at 0.1 µM [22]: 86.7% | Activity [23]: 4.21% | Activity [24]: 2.16% | viability at 1 µM [25]: 81.6% | Activity [26]: 5.96% | Activity [27]: 4.12% | viability at 10 µM [28]: 70.2% | Activity [29]: 12.1% | Activity [30]: 2.15% | viability at 20 µM [31]: 31.5% | Activity [32]: 18.2% | Activity [33]: 1.72% | viability at 40 µM [34]: 8.82% | Activity [35]: 26.4% | Activity [36]: 0.59% | late apoptotic cells % [37]: 8.32% | late apoptotic cells % [38]: 15.6% | late apoptotic cells % [39]: 48.7% | late apoptotic cells % [40]: 64.2% | late apoptotic cells % [41]: 6.94%

Cc1ccc(F)c(NC(=O)Nc2ccc(-c3cccc4c3c(N)nn4C(=O)CCCCCCCCCCCCCCC(=O)N[C@H](C(=O)N3C[C@H](O)C[C@H]3C(=O)NCc3ccc(-c4scnc4C)cc3)C(C)(C)C)cc2)c1
IC50 [2]: 80.4 nM | Activity [3]: Non-Toxic
